Laboratory results reported in ChEMBL document CHEMBL1649165, “Activity profile in vitro of micafungin against Spanish clinical isolates of common and emerging species of yeasts and molds” (2009).
In brackets after ≈: the same amount, converted by molar mass.

Key:
Type in all cases: functional
Fusarium solani = experiment: Antimicrobial activity against Fusarium solani by broth microdilution method
How it was run: (§1)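 Filamentous fungus clinical isolates tested by the AFST-EUCAST reference broth microdilution method for moulds. For echinocandins, the endpoint was the minimum effective concentration: the lowest drug concentration giving aberrant hyphal growth, read with an inverted microscope.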

Alternaria alternata = experiment: Antimicrobial activity against Alternaria alternata by broth microdilution method
How it was run: (§2)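 Clinical mould isolates, tested by broth microdilution using the AFST-EUCAST reference method for filamentous fungi. For echinocandins, the endpoint was the minimum effective concentration: the lowest drug concentration giving aberrant hyphal growth, read with an inverted microscope.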

Aspergillus ustus = experiment: Antimicrobial activity against Aspergillus ustus by broth microdilution method; how it was run: as §2
Rhodotorula glutinis = experiment: Antimicrobial activity against Rhodotorula glutinis by broth microdilution method
How it was run: (§3)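 Nonfermentative yeast clinical isolates (Rhodotorula, Trichosporon) tested by broth microdilution. The EUCAST yeast recommendations were followed strictly, with one minor modification to improve growth. MIC was read as the endpoint.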

[1] = Antimicrobial activity against Rhizopus microsporus by broth microdilution method; how it was run: as §1
Aureobasidium pullulans = experiment: Antimicrobial activity against Aureobasidium pullulans by broth microdilution method
Aspergillus niger = experiment: Antimicrobial activity against Aspergillus niger by broth microdilution method; how it was run: as §2
[2] = system: Scopulariopsis brevicaulis; experiment: Antimicrobial activity against Scopulariopsis brevicaulis by broth microdilution method; how it was run: as §1
Mucor = experiment: Antimicrobial activity against Mucor spp.by broth microdilution method; how it was run: as §1
Rhodotorula mucilaginosa = experiment: Antimicrobial activity against Rhodotorula mucilaginosa by broth microdilution method; how it was run: as §3
Papiliotrema laurentii = experiment: Antimicrobial activity against Cryptococcus laurentii by broth microdilution method
How it was run: (§4)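 Clinical isolates of nonfermentative yeasts, tested by broth microdilution following EUCAST recommendations. The only change from that method was a minor modification to improve growth.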

Diutina rugosa = experiment: Antimicrobial activity against Candida rugosa by broth microdilution method
How it was run: (§5)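 Clinical isolates from human patients, tested by broth microdilution using the AFST-EUCAST reference procedure for fermentative yeasts. The MIC was read per that reference method.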

Naganishia albida = experiment: Antimicrobial activity against Cryptococcus albidus by broth microdilution method; how it was run: as §4
Debaryomyces hansenii = experiment: Antimicrobial activity against Candida famata by broth microdilution method; how it was run: as §5
Paecilomyces variotii = experiment: Antimicrobial activity against Paecilomyces variotii by broth microdilution method; how it was run: as §1
Aspergillus terreus = experiment: Antimicrobial activity against Aspergillus terreus by broth microdilution method; how it was run: as §2
Fusarium verticillioides = experiment: Antimicrobial activity against Fusarium verticillioides by broth microdilution method; how it was run: as §1
Beauveria bassiana = experiment: Antimicrobial activity against Beauveria bassiana by broth microdilution method; how it was run: as §2
Magnusiomyces capitatus = experiment: Antimicrobial activity against Dipodascus capitatus by broth microdilution method
Fennellia nivea = experiment: Antimicrobial activity against Aspergillus niveus by broth microdilution method; how it was run: as §2
Fusarium equiseti = experiment: Antimicrobial activity against Fusarium equiseti by broth microdilution method; how it was run: as §2
Aspergillus flavus = experiment: Antimicrobial activity against Aspergillus flavus by broth microdilution method; how it was run: as §2
Trichosporon = experiment: Antimicrobial activity against Trichosporon spp. by broth microdilution method; how it was run: as §3
Trichosporon ovoides = experiment: Antimicrobial activity against Trichosporon ovoides by broth microdilution method; how it was run: as §3
Clavispora lusitaniae = experiment: Antimicrobial activity against Candida lusitaniae by broth microdilution method; how it was run: as §5
Trichosporon asahii = experiment: Antimicrobial activity against Trichosporon asahii by broth microdilution method; how it was run: as §3
[3] = system: Cunninghamella bertholletiae; experiment: Antimicrobial activity against Cunninghamella bertholletiae by broth microdilution method; how it was run: as §2
Rhizomucor = experiment: Antimicrobial activity against Rhizomucor spp.by broth microdilution method; how it was run: as §1
Aspergillus versicolor = experiment: Antimicrobial activity against Aspergillus versicolor by broth microdilution method; how it was run: as §2
Exophiala dermatitidis = experiment: Antimicrobial activity against Exophiala dermatitidis by broth microdilution method
Fusarium oxysporum = experiment: Antimicrobial activity against Fusarium oxysporum by broth microdilution method; how it was run: as §2
Saksenaea vasiformis = experiment: Antimicrobial activity against Saksenaea vasiformis by broth microdilution method; how it was run: as §1
Aspergillus = experiment: Antimicrobial activity against Aspergillus spp. by broth microdilution method; how it was run: as §2
Lewia infectoria = experiment: Antimicrobial activity against Alternaria infectoria by broth microdilution method; how it was run: as §2
Paecilomyces lilacinus = experiment: Antimicrobial activity against Paecilomyces lilacinus by broth microdilution method; conditions: Purpureocillium lilacinum; how it was run: as §1
Neurospora sitophila = experiment: Antimicrobial activity against Chrysonilia sitophila by broth microdilution method; how it was run: as §2
Scedosporium apiospermum = experiment: Antimicrobial activity against Scedosporium apiospermum by broth microdilution method; how it was run: as §1
Pichia kudriavzevii = experiment: Antimicrobial activity against Candida krusei by broth microdilution method; how it was run: as §5
Trichosporon dermatis = experiment: Antimicrobial activity against Trichosporon dermatis by broth microdilution method; conditions: Cutaneotrichosporon dermatis; how it was run: as §3
Aspergillus nidulans = experiment: Antimicrobial activity against Aspergillus nidulans by broth microdilution method; how it was run: as §2
Candida parapsilosis = experiment: Antimicrobial activity against Candida parapsilosis by broth microdilution method; conditions: Lodderomyces parapsilosis; how it was run: as §5
Lecythophora hoffmannii = experiment: Antimicrobial activity against Lecythophora hoffmannii by broth microdilution method; conditions: Coniochaeta hoffmannii; how it was run: as §1
Cladosporium = experiment: Antimicrobial activity against Cladosporium spp. by broth microdilution method; how it was run: as §2
[Candida] intermedia = Antimicrobial activity against Candida intermedia by broth microdilution method; conditions: Sungouiella intermedia; how it was run: as §5
Fusarium reticulatum = experiment: Antimicrobial activity against Fusarium reticulatum by broth microdilution method; how it was run: as §1
Coprinellus domesticus = experiment: Antimicrobial activity against Hormographiella verticillata by broth microdilution method; how it was run: as §1

Compound: C[C@@H](c1ncncc1F)[C@](O)(Cn1cncn1)c1ccc(F)cc1F [VORICONAZOLE]
- MIC50 (Fusarium solani): > 8 µg/mL
- MIC90 (Fusarium solani): 4 µg/mL (≈ 11.5 µM)
- MIC50 (Alternaria alternata): 4 µg/mL (≈ 11.5 µM)
- MIC90 (Alternaria alternata): > 8 µg/mL
- MIC50 (Aspergillus ustus): 0.25 µg/mL (≈ 0.716 µM)
- MIC90 (Aspergillus ustus): > 8 µg/mL
- MIC50 (Rhodotorula glutinis): 0.5 µg/mL (≈ 1.43 µM)
- MIC90 (Rhodotorula glutinis): > 8 µg/mL
- MIC50 [1]: > 8 µg/mL
- MIC90 [1]: > 8 µg/mL
- MIC50 (Aureobasidium pullulans): 0.06 µg/mL (≈ 0.172 µM)
- MIC90 (Aureobasidium pullulans): > 8 µg/mL
- MIC50 (Aspergillus niger): 1 µg/mL (≈ 2.86 µM)
- MIC90 (Aspergillus niger): 2 µg/mL (≈ 5.73 µM)
- MIC50 [2]: 4 µg/mL (≈ 11.5 µM)
- MIC90 [2]: > 8 µg/mL
- MIC50 (Mucor): > 8 µg/mL
- MIC90 (Mucor): > 8 µg/mL
- MIC50 (Rhodotorula mucilaginosa): 4 µg/mL (≈ 11.5 µM)
- MIC90 (Rhodotorula mucilaginosa): > 8 µg/mL
- MIC50 (Papiliotrema laurentii): 0.5 µg/mL (≈ 1.43 µM)
- MIC90 (Papiliotrema laurentii): > 8 µg/mL
- MIC50 (Diutina rugosa): 0.12 µg/mL (≈ 0.344 µM)
- MIC90 (Diutina rugosa): > 8 µg/mL
- MIC50 (Naganishia albida): 0.5 µg/mL (≈ 1.43 µM)
- MIC90 (Naganishia albida): > 8 µg/mL
- MIC50 (Debaryomyces hansenii): 0.12 µg/mL (≈ 0.344 µM)
- MIC90 (Debaryomyces hansenii): > 8 µg/mL
- MIC50 (Paecilomyces variotii): 1 µg/mL (≈ 2.86 µM)
- MIC90 (Paecilomyces variotii): > 8 µg/mL
- MIC50 (Aspergillus terreus): 1 µg/mL (≈ 2.86 µM)
- MIC90 (Aspergillus terreus): 2 µg/mL (≈ 5.73 µM)
- MIC50 (Fusarium verticillioides): 8 µg/mL (≈ 22.9 µM)
- MIC90 (Fusarium verticillioides): > 8 µg/mL
- MIC50 (Beauveria bassiana): 4 µg/mL (≈ 11.5 µM)
- MIC90 (Beauveria bassiana): > 8 µg/mL
- MIC50 (Magnusiomyces capitatus): 0.5 µg/mL (≈ 1.43 µM)
- MIC90 (Magnusiomyces capitatus): 1 µg/mL (≈ 2.86 µM)
- MIC50 (Fennellia nivea): 0.25 µg/mL (≈ 0.716 µM)
- MIC90 (Fennellia nivea): > 8 µg/mL
- MIC50 (Fusarium equiseti): 4 µg/mL (≈ 11.5 µM)
- MIC90 (Fusarium equiseti): > 8 µg/mL
- MIC50 (Aspergillus flavus): 1 µg/mL (≈ 2.86 µM)
- MIC90 (Aspergillus flavus): 2 µg/mL (≈ 5.73 µM)
- MIC50 (Trichosporon): 0.5 µg/mL (≈ 1.43 µM)
- MIC90 (Trichosporon): > 8 µg/mL
- MIC50 (Trichosporon ovoides): 0.5 µg/mL (≈ 1.43 µM)
- MIC90 (Trichosporon ovoides): > 8 µg/mL
- MIC50 (Clavispora lusitaniae): 0.02 µg/mL (≈ 0.0573 µM)
- MIC90 (Clavispora lusitaniae): 0.02 µg/mL (≈ 0.0573 µM)
- MIC50 (Trichosporon asahii): 0.25 µg/mL (≈ 0.716 µM)
- MIC90 (Trichosporon asahii): > 8 µg/mL
- MIC50 [3]: > 8 µg/mL
- MIC90 [3]: > 8 µg/mL
- MIC50 (Rhizomucor): > 8 µg/mL
- MIC90 (Rhizomucor): > 8 µg/mL
- MIC50 (Aspergillus versicolor): 1 µg/mL (≈ 2.86 µM)
- MIC90 (Aspergillus versicolor): 2 µg/mL (≈ 5.73 µM)
- MIC50 (Exophiala dermatitidis): 0.06 µg/mL (≈ 0.172 µM)
- MIC90 (Exophiala dermatitidis): > 8 µg/mL
- MIC50 (Fusarium oxysporum): 4 µg/mL (≈ 11.5 µM)
- MIC90 (Fusarium oxysporum): > 8 µg/mL
- MIC50 (Saksenaea vasiformis): > 8 µg/mL
- MIC90 (Saksenaea vasiformis): > 8 µg/mL
- MIC50 (Aspergillus): 0.25 µg/mL (≈ 0.716 µM)
- MIC90 (Aspergillus): > 8 µg/mL
- MIC50 (Lewia infectoria): 2 µg/mL (≈ 5.73 µM)
- MIC90 (Lewia infectoria): > 8 µg/mL
- MIC50 (Paecilomyces lilacinus): 0.5 µg/mL (≈ 1.43 µM)
- MIC90 (Paecilomyces lilacinus): > 8 µg/mL
- MIC50 (Neurospora sitophila): 4 µg/mL (≈ 11.5 µM)
- MIC90 (Neurospora sitophila): > 8 µg/mL
- MIC50 (Scedosporium apiospermum): 0.5 µg/mL (≈ 1.43 µM)
- MIC90 (Scedosporium apiospermum): 2 µg/mL (≈ 5.73 µM)
- MIC50 (Pichia kudriavzevii): 0.25 µg/mL (≈ 0.716 µM)
- MIC90 (Pichia kudriavzevii): 0.5 µg/mL (≈ 1.43 µM)
- MIC50 (Trichosporon dermatis): 0.5 µg/mL (≈ 1.43 µM)
- MIC90 (Trichosporon dermatis): > 8 µg/mL
- MIC50 (Aspergillus nidulans): 0.25 µg/mL (≈ 0.716 µM)
- MIC90 (Aspergillus nidulans): 1 µg/mL (≈ 2.86 µM)
- MIC50 (Candida parapsilosis): 0.02 µg/mL (≈ 0.0573 µM)
- MIC90 (Candida parapsilosis): 0.02 µg/mL (≈ 0.0573 µM)
- MIC50 (Lecythophora hoffmannii): 0.06 µg/mL (≈ 0.172 µM)
- MIC90 (Lecythophora hoffmannii): > 8 µg/mL
- MIC50 (Cladosporium): 0.06 µg/mL (≈ 0.172 µM)
- MIC90 (Cladosporium): > 8 µg/mL
- MIC50 ([Candida] intermedia): 0.12 µg/mL (≈ 0.344 µM)
- MIC90 ([Candida] intermedia): > 8 µg/mL
- MIC50 (Fusarium reticulatum): 4 µg/mL (≈ 11.5 µM)
- MIC90 (Fusarium reticulatum): > 8 µg/mL
- MIC50 (Coprinellus domesticus): 4 µg/mL (≈ 11.5 µM)
- MIC90 (Coprinellus domesticus): > 8 µg/mL
